One data set has as its system Syrian golden hamster. The data set is described as follows: Drug level in CE-2 chow diet-fed golden Syrian hamster treated with 100 mg/kg, po 3-(4-(4-(1,1,1,3,3,3-Hexafluoro-2-hydroxypropan-2-yl)-2,6-di-n-propylphenoxy)-butyl)-5-(4-(1-methylethoxy)phenyl)-5-methylimidazolidine-2,4-dione assessed as compound formation after 0.5 to 24 hrs by HPLC-LC-MS/MS method. The format is ADME, organism-based, Mesocricetus auratus. Conditions: in vivo.

Data set [1] has as its target T1, Oxysterols receptor LXR-alpha (Homo sapiens, UniProt Q13133).
T1 sequence (Q13133 whole entry): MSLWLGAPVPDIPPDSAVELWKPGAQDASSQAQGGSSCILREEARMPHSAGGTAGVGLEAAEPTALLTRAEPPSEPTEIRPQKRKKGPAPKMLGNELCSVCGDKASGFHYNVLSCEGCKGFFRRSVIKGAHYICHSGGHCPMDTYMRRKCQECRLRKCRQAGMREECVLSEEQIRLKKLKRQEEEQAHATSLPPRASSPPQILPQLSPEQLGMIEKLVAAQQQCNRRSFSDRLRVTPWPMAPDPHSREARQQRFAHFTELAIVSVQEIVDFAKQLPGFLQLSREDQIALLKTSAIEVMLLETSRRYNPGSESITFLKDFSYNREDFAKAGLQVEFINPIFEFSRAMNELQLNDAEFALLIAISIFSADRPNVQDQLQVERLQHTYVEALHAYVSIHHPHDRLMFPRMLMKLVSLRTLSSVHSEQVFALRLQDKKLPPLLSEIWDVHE
The data set is described as follows: Agonist activity at LXRalpha (unknown origin) expressed in CHOK1 cells incubated for 24 hrs by GAL4-responsive luciferase reporter gene assay. The format is cell-based, CHO-K1. The essentials:
(§1)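 CHO-K1 cells carrying the GAL4-responsive pG5luc reporter and a GAL4-LXR LBD construct were seeded at 20,000 cells/well in HAM-F12 with 10% immobilized fetal bovine serum, penicillin G and streptomycin, at 37 °C and 5% CO2. After 24 h, compound was added at 0.01–30 µM for a further 24 h. Luminescence was read with Bright-Glo substrate. EC50 is the mean of two independent experiments.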

The target of data set [2] is T2, Oxysterols receptor LXR-beta (Homo sapiens) (UniProt P55055).
T2 sequence (whole entry): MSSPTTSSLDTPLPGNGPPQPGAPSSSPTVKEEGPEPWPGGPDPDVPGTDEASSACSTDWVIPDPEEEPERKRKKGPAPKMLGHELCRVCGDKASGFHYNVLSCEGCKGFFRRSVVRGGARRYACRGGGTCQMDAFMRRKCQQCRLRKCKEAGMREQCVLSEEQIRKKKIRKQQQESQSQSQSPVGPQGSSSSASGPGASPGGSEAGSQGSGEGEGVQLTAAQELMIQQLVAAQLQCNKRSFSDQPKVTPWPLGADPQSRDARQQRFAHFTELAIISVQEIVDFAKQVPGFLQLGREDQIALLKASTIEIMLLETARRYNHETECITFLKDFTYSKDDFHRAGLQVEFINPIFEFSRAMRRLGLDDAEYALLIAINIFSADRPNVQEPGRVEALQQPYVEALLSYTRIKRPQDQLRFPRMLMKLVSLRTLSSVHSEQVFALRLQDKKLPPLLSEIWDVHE
As to the kind of experiment: Agonist activity at LXRbeta (unknown origin) expressed in CHOK1 cells incubated for 24 hrs by GAL4-responsive luciferase reporter gene assay relative to 10 uM T0901317. Conditions: CHO-K1. The format is cell-based. The essentials: (§2)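 The GAL4-LXR LBD luciferase reporter was run in CHO-K1 cells. Cells were seeded at 20,000/well in HAM-F12 with 10% immobilized FBS and antibiotics for 24 h, then exposed to compound at 0.01, 0.1, 1, 10 and 30 µM for 24 h, with a Bright-Glo luminescence read-out. Values are means of two independent experiments.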
On the technique in general: A reporter such as luciferase makes a cellular process visible.

Data set [3] deals with T3, Oxysterols receptor LXR-alpha (Homo sapiens) (UniProt Q13133).
T3 sequence (whole entry): T1 sequence (Q13133 whole entry)
The data set is described as follows: Agonist activity at LXRalpha (unknown origin) expressed in CHOK1 cells incubated for 24 hrs by GAL4-responsive luciferase reporter gene assay relative to 10 uM T0901317. The format is cell-based. Conditions: CHO-K1. The essentials:
as §2

Data set [4] addresses T4, Oxysterols receptor LXR-beta (Homo sapiens, UniProt P55055).
T4 sequence (P55055 whole entry): T2 sequence (whole entry)
As to the kind of experiment: Agonist activity at LXRbeta (unknown origin) expressed in CHOK1 cells incubated for 24 hrs by GAL4-responsive luciferase reporter gene assay. Type of data set: cell-based, CHO-K1. The essentials:
as §1

For data set [5], the target named is T4, Oxysterols receptor LXR-beta. The data set is described as follows: Agonist activity at LXRbeta (unknown origin).
Data set [6] in a line: Clearance in human hepatic microsomes. Particulars: liver microsomes, read-out: CLH. The format is ADME. A general note: Microsomes from liver hold many membrane-bound enzymes, among them those of drug oxidation.
Data set [7] can be described thus: Clearance in mouse hepatic microsomes. Conditions: liver microsomes, read-out: CLH. Type of data set: ADME.
Data set [8] is described as follows: Clearance in hamster hepatic microsomes. The format is ADME. Conditions: cricetinae, liver microsomes; read-out: CLH.
Data set [9] concerns Hamster. As to the kind of experiment: Hypolipidemic effect in Bio F1B hamster fed with high fat and cholesterol diet assessed as LDL-cholesterol level at 10 mg/kg, po relative to control. The format is functional, Cricetinae.
Data set [10] concerns Hamster. As to the kind of experiment: Hypolipidemic effect in Bio F1B hamster fed with high fat and cholesterol diet assessed as HDL-cholesterol level at 10 mg/kg, po relative to control. The format is functional, Cricetinae.
Data set [11] deals with Hamster. The data set is described as follows: Hypolipidemic effect in Bio F1B hamster fed with high fat and cholesterol diet assessed as lipid-accumulation area in aortic arch at 10 mg/kg, po relative to control. Type of data set: functional, Cricetinae.
The test system of data set [12] is Hamster. As to the kind of experiment: Effect in lipid profiles in Bio F1B hamster fed with high fat and cholesterol diet assessed as triglyceride level at 10 mg/kg, po relative to control. The format is organism-based. Conditions: cricetinae, in vivo.
For data set [13], the system named is Hamster. As to the kind of experiment: Increase in ABCG5 gene expression in Bio F1B hamster intestine at 10 mg/kg, po. The format is functional, Cricetinae.
In data set [14] the test system is Hamster. As to the kind of experiment: Increase in ABCG8 gene expression in Bio F1B hamster intestine at 10 mg/kg, po. The format is functional, Cricetinae.
In data set [15] the test system is Hamster. As to the kind of experiment: Hypolipidemic effect in Bio F1B hamster fed with high fat and cholesterol diet assessed as total cholesterol level at 10 mg/kg, po relative to control. Type of data set: functional, Cricetinae.
Data set [16] relates to Hamster. The data set is described as follows: Increase in ABCA1 gene expression in Bio F1B hamster peripheral blood at 10 mg/kg, po. The format is functional, Cricetinae.
The test system of data set [17] is Hamster. The data set is described as follows: Increase in ABCA1 gene expression in Bio F1B hamster intestine at 10 mg/kg, po. The format is functional, Cricetinae.

In the case of `CCCc1cc(C(O)(C(F)(F)F)C(F)(F)F)cc(CCC)c1OCCCC(=O)O`, the Drug metabolism result in the data set with Syrian golden hamster is given as “metabolite_detected”.

Take `CCCc1cc(C(O)(C(F)(F)F)C(F)(F)F)cc(CCC)c1OCCCCN1C(=O)NC(C)(c2ccc3c(c2)OCO3)C1=O` (centres undefined): the values for the EC50 in data set [1] and in data set [4] were 400 nM and 100 nM, respectively. The figures for the Emax in [2] and in [3] were 101% and 89%, respectively.

Turning to `O=C(O)Cc1cccc(OCCCN(Cc2cccc(C(F)(F)F)c2Cl)CC(c2ccccc2)c2ccccc2)c1`, the EC50 (in general, the concentration at which the effect is half-maximal) in [5] came to 400 nM.

On to `CCCc1cc(C(O)(C(F)(F)F)C(F)(F)F)ccc1OCCCCN1C(=O)NC(C)(c2ccc3c(c2)OCO3)C1=O` (centres undefined), for which the figures for the EC50 in data set [1] and in data set [4] were 1700 nM and 500 nM, respectively. Further, the Emax (in general, the size of the effect at its maximum, as opposed to the concentration needed) in data set [2] came out at 118%; in [3], 54%. For the same compound, the microsomal CLint in data set [6] came to 31 µL/min/mg; in data set [7], 73 µL/min/mg; in [8], 351 µL/min/mg.

Turning to `CCCc1cc(C(O)(C(F)(F)F)C(F)(F)F)cc(CCC)c1OCCCCN1C(=O)NC(CC)(c2ccc3c(c2)OCO3)C1=O` (centres undefined), the results for the EC50 in data set [1] and in data set [4] were 600 nM and 700 nM, respectively. Also, the Emax in data set [2] and in [3] was 118% each time.

For the compound `CCCc1cc(C(O)(C(F)(F)F)C(F)(F)F)ccc1OCCCCN1C(=O)NC(CCC)(c2ccc3c(c2)OCO3)C1=O` (centres undefined), the EC50 in data set [1] stood at 2300 nM; in data set [4], 1300 nM. In addition, the Emax turned out to be 72% in data set [2] and 42% in data set [3].

Turning to `O=S(=O)(c1ccccc1)N(CC(F)(F)F)c1ccc(C(O)(C(F)(F)F)C(F)(F)F)cc1` [T091317], the Activity with Hamster [9] was determined as 75%; in the data set on Hamster [10], 76%; in the data set with Hamster [11], 40%; in the data set on Hamster [12], 251%; in the data set on Hamster [15], 124%. In addition, the “fold change (FC)” value stood at 1.5 in the data set on Hamster [13], 1.4 in the data set on Hamster [14], 1.3 in the data set on Hamster [16] and 3.4 in the data set with Hamster [17].

Take `CCCc1cc(C(O)(C(F)(F)F)C(F)(F)F)ccc1OCCCCN1C(=O)NC(CC)(c2ccc3c(c2)OCO3)C1=O` (centres undefined): the EC50 was 1500 nM in data set [1] and 700 nM in data set [4]. For the same compound, the Emax in data set [2] worked out at 172%; in data set [3], 72%.

The record behind these values is ChEMBL document CHEMBL3588803, “Design, synthesis and pharmacology of 1,1-bistrifluoromethylcarbinol derivatives as liver X receptor β-selective agonists” (Bioorg Med Chem Lett, 2015).
